Results from the RNAGym collection of RNA variant scans (doi:10.1038/s41586-018-0170-7).

B1: tRNA (parent)
chain: GUUCCGUUGGCGUAAUGGUAACGCGUCUCCCUCCUAAGGAGAAGACUGCGGGUUCGAGUCCCGUACGGAACG

Variants of: B1
Assay: yeast fitness, log relative to wild type (ln ratio); higher = fitter; tRNA-Arg(CCU), competitive growth, 37 C, 1 M NaCl
Outline: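 Genotype fitness is expressed as the natural log of its generations over those of the wild type. Each pool of the tRNA-Arg(CCU) variant library, carried on a HIS3 centromeric plasmid in BY4742 lacking the chromosomal gene, came from one of two independent transformations and grew 4 generations in SC-HIS at 30 °C before ~6.5 generations (~26.5 h) in SC-HIS 1M NaCl at 37 °C. Generation numbers used OD-scaled log2 output/input frequencies from 125 bp paired-end Illumina sequencing, combined across replicates by inverse-variance weighting.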

Row | Variant | yeast fitness (ln)
1 | ACUCCUUUGGCGUAAUGGUAACGCGUCUCCCUCCUAAGGAGACGAUUGCGGGUUCGAGUCCCGUAAGGAUCG | -0.177
2 | GGUCCGUUGGCGUAAUGGUAACGCGUCUCCCUCCUAAGGAGACGAUUGCGGGUUCGAGUCCCGUAUGGGAUG | -0.279
3 | AUUCCGUUGGCGUAAUGGUAACGCGUCUCCCUCCUAAGGAGAAGAUUGCGGGUUCGAGUCCCGUACGGAAUG | -0.01
4 | GUUCCGUUGGCGUAAUGGUAACGCGUCUCCCUCCUAAGGAGACGAUUGCGGGUUCGAGUCCCGUAAGGAACG | -0.0152
5 | ACUCCGUUGGCGUAAUGGUAACGCGUCUCCCUCCUAAGGAGACGAUUGCGGGUUCGAGUCCCGUACGGGGUG | -0.00408
6 | GCUCCUUUGGCGUAAUGGUAACGCGUUUCCCUCCUAAGGAGAAGAUUGCGGGUUCGAGUCCCGUAUGGAGUG | -0.177
7 | AUUCCAUUGGCGUAAUGGUAACGCGUCUCCCUCCUAAGGAGAAGACUGCGGGUUCGAGUCCCGUACGGAGUG | -0.115
8 | GCUCCUUUGGCGUAAUGGUAACGCGUCUCCCUCCUAAGGAGACGACUGCGGGUUCGAGUCCCGUAAGGAUUG | -0.272
9 | GGUCCGUUGGCGUAAUGGUAACGCGUUUCCCUCCUAAGGAGACGAUUGCGGGUUCGAGUCCCGUAUGGAUUG | -0.265
10 | AGUCCUUUGGCGUAAUGGUAACGCGUUUCCCUCCUAAGGAGAAGACUGCGGGUUCGAGUCCCGUAUGGAAUG | -0.522
11 | GUUCCGUUGGCGUAAUGGUAACGCGUUUCCCUCCUAAGGAGAAGAUUGCGGGUUCGAGUCCCGUACGGAGCG | -0.029
12 | GUUCCUUUGGCGUAAUGGUAACGCGUCUCCCUCCUAAGGAGACGACUGCGGGUUCGAGUCCCGUACGGGGCG | -0.371
13 | GCUCCGUUGGCGUAAUGGUAACGCGUUUCCCUCCUAAGGAGAAGAUUGCGGGUUCGAGUCCCGUAAGGAUUG | -0.134
14 | GUUCCGUUGGCGUAAUGGUAACGCGUUUCCCUCCUAAGGAGACGACUGCGGGUUCGAGUCCCGUAAGGAACG | -0.0618
15 | ACUCCGUUGGCGUAAUGGUAACGCGUUUCCCUCCUAAGGAGACGAUUGCGGGUUCGAGUCCCGUAAGGGGUG | -0.158
16 | ACUCCGUUGGCGUAAUGGUAACGCGUUUCCCUCCUAAGGAGAAGAUUGCGGGUUCGAGUCCCGUACGGAUUG | -0.155
17 | GCUCCGUUGGCGUAAUGGUAACGCGUUUCCCUCCUAAGGAGAAGACUGCGGGUUCGAGUCCCGUACGGAUUG | -0.104
18 | GGUCCUUUGGCGUAAUGGUAACGCGUCUCCCUCCUAAGGAGAAGACUGCGGGUUCGAGUCCCGUACGGAGUG | -0.173
19 | AUUCCUUUGGCGUAAUGGUAACGCGUUUCCCUCCUAAGGAGAAGAUUGCGGGUUCGAGUCCCGUAUGGAACG | -0.313
20 | GGUCCGUUGGCGUAAUGGUAACGCGUUUCCCUCCUAAGGAGAAGACUGCGGGUUCGAGUCCCGUACGGGGUG | -0.178
21 | GUUCCUUUGGCGUAAUGGUAACGCGUUUCCCUCCUAAGGAGAAGACUGCGGGUUCGAGUCCCGUAAGGAACG | -0.0293
22 | GGUCCGUUGGCGUAAUGGUAACGCGUCUCCCUCCUAAGGAGAAGACUGCGGGUUCGAGUCCCGUAAGGGAUG | -0.145
23 | ACUCCAUUGGCGUAAUGGUAACGCGUCUCCCUCCUAAGGAGAAGAUUGCGGGUUCGAGUCCCGUAUGGGUCG | -0.0207
24 | AUUCCUUUGGCGUAAUGGUAACGCGUUUCCCUCCUAAGGAGACGACUGCGGGUUCGAGUCCCGUAUGGAGCG | -0.609
25 | GUUCCUUUGGCGUAAUGGUAACGCGUCUCCCUCCUAAGGAGACGACUGCGGGUUCGAGUCCCGUAAGGAUUG | -0.29

Row | Variant | yeast fitness (ln)
26 | AUUCCAUUGGCGUAAUGGUAACGCGUUUCCCUCCUAAGGAGACGACUGCGGGUUCGAGUCCCGUACGGAUUG | -0.314
27 | GCUCCGUUGGCGUAAUGGUAACGCGUUUCCCUCCUAAGGAGACGACUGCGGGUUCGAGUCCCGUAAGGGGUG | -0.328
28 | GCUCCUUUGGCGUAAUGGUAACGCGUUUCCCUCCUAAGGAGACGACUGCGGGUUCGAGUCCCGUAUGGGUUG | -0.419
29 | GUUCCGUUGGCGUAAUGGUAACGCGUUUCCCUCCUAAGGAGACGACUGCGGGUUCGAGUCCCGUACGGGAUG | -0.44
30 | ACUCCGUUGGCGUAAUGGUAACGCGUCUCCCUCCUAAGGAGACGAUUGCGGGUUCGAGUCCCGUAAGGGGUG | -0.0434
31 | AUUCCUUUGGCGUAAUGGUAACGCGUCUCCCUCCUAAGGAGACGACUGCGGGUUCGAGUCCCGUAAGGAUCG | -0.411
32 | AUUCCAUUGGCGUAAUGGUAACGCGUUUCCCUCCUAAGGAGAAGAUUGCGGGUUCGAGUCCCGUAUGGGUUG | -0.436
33 | AGUCCUUUGGCGUAAUGGUAACGCGUUUCCCUCCUAAGGAGAAGAUUGCGGGUUCGAGUCCCGUAUGGAAUG | -0.285
34 | GGUCCGUUGGCGUAAUGGUAACGCGUUUCCCUCCUAAGGAGACGACUGCGGGUUCGAGUCCCGUACGGGGCG | -0.238
35 | ACUCCAUUGGCGUAAUGGUAACGCGUUUCCCUCCUAAGGAGACGAUUGCGGGUUCGAGUCCCGUACGGAGUG | -0.149
36 | AUUCCUUUGGCGUAAUGGUAACGCGUCUCCCUCCUAAGGAGAAGAUUGCGGGUUCGAGUCCCGUAUGGGGUG | -0.216
37 | GCUCCUUUGGCGUAAUGGUAACGCGUCUCCCUCCUAAGGAGACGAUUGCGGGUUCGAGUCCCGUAAGGAGUG | 0.00139
38 | AUUCCUUUGGCGUAAUGGUAACGCGUCUCCCUCCUAAGGAGACGACUGCGGGUUCGAGUCCCGUAAGGAAUG | -0.0965
39 | AGUCCGUUGGCGUAAUGGUAACGCGUCUCCCUCCUAAGGAGACGACUGCGGGUUCGAGUCCCGUACGGGGUG | -0.202
40 | AUUCCAUUGGCGUAAUGGUAACGCGUCUCCCUCCUAAGGAGACGACUGCGGGUUCGAGUCCCGUACGGAACG | -0.204
41 | AGUCCAUUGGCGUAAUGGUAACGCGUCUCCCUCCUAAGGAGACGAUUGCGGGUUCGAGUCCCGUACGGAUCG | -0.165
42 | ACUCCUUUGGCGUAAUGGUAACGCGUUUCCCUCCUAAGGAGAAGAUUGCGGGUUCGAGUCCCGUACGGAACG | -0.0885
43 | GGUCCGUUGGCGUAAUGGUAACGCGUUUCCCUCCUAAGGAGAAGACUGCGGGUUCGAGUCCCGUAUGGAACG | -0.0998
44 | GGUCCGUUGGCGUAAUGGUAACGCGUCUCCCUCCUAAGGAGAAGACUGCGGGUUCGAGUCCCGUAAGGGUUG | -0.291
45 | AUUCCAUUGGCGUAAUGGUAACGCGUCUCCCUCCUAAGGAGACGACUGCGGGUUCGAGUCCCGUACGGAGUG | -0.27
46 | ACUCCGUUGGCGUAAUGGUAACGCGUCUCCCUCCUAAGGAGAAGAUUGCGGGUUCGAGUCCCGUACGGGUUG | -0.257
47 | GCUCCGUUGGCGUAAUGGUAACGCGUUUCCCUCCUAAGGAGAAGACUGCGGGUUCGAGUCCCGUAAGGAUUG | -0.222
48 | ACUCCGUUGGCGUAAUGGUAACGCGUUUCCCUCCUAAGGAGAAGACUGCGGGUUCGAGUCCCGUACGGGGCG | -0.209
49 | GUUCCAUUGGCGUAAUGGUAACGCGUCUCCCUCCUAAGGAGAAGAUUGCGGGUUCGAGUCCCGUACGGAGCG | -0.226
50 | ACUCCAUUGGCGUAAUGGUAACGCGUCUCCCUCCUAAGGAGACGACUGCGGGUUCGAGUCCCGUACGGAACG | -0.0264

Row | Variant | yeast fitness (ln)
51 | AGUCCGUUGGCGUAAUGGUAACGCGUCUCCCUCCUAAGGAGACGACUGCGGGUUCGAGUCCCGUACGGAACG | -0.0767
52 | GUUCCGUUGGCGUAAUGGUAACGCGUUUCCCUCCUAAGGAGACGACUGCGGGUUCGAGUCCCGUACGGGGUG | -0.142
53 | ACUCCUUUGGCGUAAUGGUAACGCGUUUCCCUCCUAAGGAGAAGAUUGCGGGUUCGAGUCCCGUAUGGAGUG | -0.169
54 | GCUCCGUUGGCGUAAUGGUAACGCGUCUCCCUCCUAAGGAGACGAUUGCGGGUUCGAGUCCCGUAAGGGUCG | -0.0111
55 | GCUCCAUUGGCGUAAUGGUAACGCGUCUCCCUCCUAAGGAGACGACUGCGGGUUCGAGUCCCGUACGGAACG | -0.0449
56 | GCUCCUUUGGCGUAAUGGUAACGCGUUUCCCUCCUAAGGAGACGACUGCGGGUUCGAGUCCCGUAAGGGGCG | -0.156
57 | ACUCCGUUGGCGUAAUGGUAACGCGUUUCCCUCCUAAGGAGAAGAUUGCGGGUUCGAGUCCCGUAUGGAGUG | -0.0522
58 | GCUCCAUUGGCGUAAUGGUAACGCGUUUCCCUCCUAAGGAGACGACUGCGGGUUCGAGUCCCGUAUGGAAUG | -0.148
59 | GGUCCGUUGGCGUAAUGGUAACGCGUCUCCCUCCUAAGGAGAAGAUUGCGGGUUCGAGUCCCGUAUGGGAUG | -0.209
60 | GCUCCAUUGGCGUAAUGGUAACGCGUUUCCCUCCUAAGGAGACGACUGCGGGUUCGAGUCCCGUAUGGAGUG | -0.101
61 | GCUCCAUUGGCGUAAUGGUAACGCGUCUCCCUCCUAAGGAGAAGAUUGCGGGUUCGAGUCCCGUAAGGAGCG | -0.016
62 | AGUCCGUUGGCGUAAUGGUAACGCGUCUCCCUCCUAAGGAGACGACUGCGGGUUCGAGUCCCGUACGGGAUG | -0.219
63 | AGUCCUUUGGCGUAAUGGUAACGCGUCUCCCUCCUAAGGAGACGACUGCGGGUUCGAGUCCCGUAUGGAGCG | -0.271
64 | AUUCCUUUGGCGUAAUGGUAACGCGUUUCCCUCCUAAGGAGACGAUUGCGGGUUCGAGUCCCGUACGGAAUG | -0.212
65 | AGUCCGUUGGCGUAAUGGUAACGCGUUUCCCUCCUAAGGAGACGAUUGCGGGUUCGAGUCCCGUACGGAAUG | -0.0914
66 | GCUCCUUUGGCGUAAUGGUAACGCGUCUCCCUCCUAAGGAGAAGACUGCGGGUUCGAGUCCCGUAAGGAGCG | -0.0114
67 | AGUCCGUUGGCGUAAUGGUAACGCGUUUCCCUCCUAAGGAGACGAUUGCGGGUUCGAGUCCCGUACGGGACG | -0.212
68 | GCUCCUUUGGCGUAAUGGUAACGCGUCUCCCUCCUAAGGAGACGAUUGCGGGUUCGAGUCCCGUACGGAUUG | -0.125
69 | AGUCCAUUGGCGUAAUGGUAACGCGUCUCCCUCCUAAGGAGAAGAUUGCGGGUUCGAGUCCCGUAAGGAUUG | -0.134
70 | GUUCCUUUGGCGUAAUGGUAACGCGUUUCCCUCCUAAGGAGAAGAUUGCGGGUUCGAGUCCCGUAAGGGAUG | -0.507
71 | GUUCCGUUGGCGUAAUGGUAACGCGUCUCCCUCCUAAGGAGAAGACUGCGGGUUCGAGUCCCGUAUGGGGCG | -0.0718
72 | AGUCCGUUGGCGUAAUGGUAACGCGUCUCCCUCCUAAGGAGAAGACUGCGGGUUCGAGUCCCGUAUGGGUCG | -0.197
73 | GGUCCAUUGGCGUAAUGGUAACGCGUUUCCCUCCUAAGGAGACGAUUGCGGGUUCGAGUCCCGUACGGAUUG | -0.176
74 | AUUCCUUUGGCGUAAUGGUAACGCGUCUCCCUCCUAAGGAGACGACUGCGGGUUCGAGUCCCGUACGGAAUG | -0.101
75 | AGUCCUUUGGCGUAAUGGUAACGCGUUUCCCUCCUAAGGAGACGAUUGCGGGUUCGAGUCCCGUACGGAAUG | -0.277
